Laboratory results: ChEMBL document CHEMBL1137637, “Quinuclidine derivatives as potential antiparasitics” (Antimicrob Agents Chemother, 2007)
pIC50: −log10 of the molar value. ≈ marks a conversion by molar mass, not a printed value.

Tests used:
Leishmania amazonensis [1] = experiment: Inhibition of sterol biosynthesis in Leishmania mexicana amazonensis promastigotes assessed as reduction in endogenous 5-dehydro episterol level at 0.3 uM after 96 hrs by gas-liquid chromatography; format: functional; parameters: scale not given: the % may be the effect or the level left
In short: (§1)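 Promastigotes grown in liver infusion-tryptose medium with lactalbumin and 10% fetal calf serum at 26°C, static; drug added at 0.5 × 10⁷ to 1 × 10⁷ cells/ml and cells exposed for 96 h. Total lipids extracted; neutral lipids separated from polar lipids by silicic acid column chromatography; free sterols quantified by capillary gas-liquid chromatography and mass spectrometry as mass % of total sterols.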

Leishmania amazonensis [2] = experiment: Inhibition of sterol biosynthesis in Leishmania mexicana amazonensis promastigotes assessed as reduction in exogenous cholesterol level at 0.3 uM after 96 hrs by gas-liquid chromatography; format: functional; parameters: scale not given: the % may be the effect or the level left; in short: as §1
[3] = target: T1, Farnesyltransferase, putative (Leishmania major, UniProt Q4Q5W4); experiment: Inhibition of Leishmania major recombinant squalene synthase expressed in Escherichia coli by liquid scintillation counter
T1 sequence (Q4Q5W4 whole entry): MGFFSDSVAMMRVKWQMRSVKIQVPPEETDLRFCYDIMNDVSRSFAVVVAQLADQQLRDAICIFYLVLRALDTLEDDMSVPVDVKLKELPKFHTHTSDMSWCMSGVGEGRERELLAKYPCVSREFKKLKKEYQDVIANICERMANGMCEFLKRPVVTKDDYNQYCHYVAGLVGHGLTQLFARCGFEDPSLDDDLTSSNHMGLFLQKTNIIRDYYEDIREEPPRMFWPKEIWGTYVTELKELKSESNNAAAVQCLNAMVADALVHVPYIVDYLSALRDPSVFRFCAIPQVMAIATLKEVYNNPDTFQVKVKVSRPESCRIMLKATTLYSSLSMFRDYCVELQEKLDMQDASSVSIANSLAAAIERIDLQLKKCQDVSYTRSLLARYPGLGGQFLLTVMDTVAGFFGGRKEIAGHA
In short: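 Soluble E. coli extract expressing L. major SQS truncated by 16 N-terminal and 40 C-terminal residues. Buffer: 50 mM phosphate pH 7.4, 20 mM MgCl2, 5 mM CHAPS, 1% Tween 80, 10 mM DTT, BSA, 0.25 mM NADPH, and a glucose-6-phosphate/G6PDH regenerating system. Substrate 0.5 μM radiolabelled farnesyl pyrophosphate. Squalene band counted by scintillation. IC50 from hyperbolic plot of five concentrations in duplicate, usually run twice.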

Squalene synthase [4] = target: T2, Squalene synthase (Homo sapiens, UniProt P37268); experiment: Inhibition of human recombinant squalene synthase expressed in Escherichia coli BL21(DE3 pLysS) by liquid scintillation counter
T2 sequence (P37268 whole entry): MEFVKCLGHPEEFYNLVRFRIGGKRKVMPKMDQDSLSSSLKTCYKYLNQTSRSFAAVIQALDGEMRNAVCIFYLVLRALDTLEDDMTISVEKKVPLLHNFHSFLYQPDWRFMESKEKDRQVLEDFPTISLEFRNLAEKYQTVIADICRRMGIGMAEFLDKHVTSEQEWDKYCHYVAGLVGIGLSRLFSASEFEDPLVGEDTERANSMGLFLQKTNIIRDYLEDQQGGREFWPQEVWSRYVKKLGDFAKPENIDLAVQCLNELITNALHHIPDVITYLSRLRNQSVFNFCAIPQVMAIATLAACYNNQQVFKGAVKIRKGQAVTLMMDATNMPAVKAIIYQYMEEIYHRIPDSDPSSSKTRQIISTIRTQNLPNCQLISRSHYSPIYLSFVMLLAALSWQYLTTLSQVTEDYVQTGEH
In short: (§2)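 Human SQS in extracts of E. coli BL21(DE3 pLysS) carrying pHSS16, assayed under the same conditions as the L. major enzyme. Buffer: phosphate pH 7.4, MgCl2, CHAPS, Tween 80, DTT, BSA, and NADPH with a regenerating system. Substrate 0.5 μM radiolabelled farnesyl pyrophosphate. Squalene band radioactivity counted by scintillation.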

Leishmania amazonensis [5] = experiment: Antileishmanial activity against Leishmania mexicana amazonensis promastigotes by trypan blue exclusion method; format: functional, organism-based
In short: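 L. mexicana amazonensis promastigotes cultured in liver infusion-tryptose medium with lactalbumin and 10% FCS at 26°C, unagitated. Cultures started at 2 × 10⁶ cells/ml and drug added at 0.5–1 × 10⁷ cells/ml. Density counted by electronic particle counter and hemocytometer. Viability by trypan blue exclusion. Triplicate growth experiments.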

Leishmania amazonensis [6] = experiment: Inhibition of sterol biosynthesis in Leishmania mexicana amazonensis promastigotes assessed as reduction in exogenous cholesterol level at 1 uM after 96 hrs by gas-liquid chromatography; format: functional; parameters: scale not given: the % may be the effect or the level left
In short: (§3)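 L. mexicana promastigotes exposed to compound for 96 h. Total lipids extracted and neutral sterols separated from polar lipids by silicic acid column chromatography. Sterols analysed by TLC and by quantitative capillary gas-liquid chromatography with mass spectrometry. Composition expressed as mass % of free sterols, compared with untreated control.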

Leishmania amazonensis [7] = experiment: Inhibition of sterol biosynthesis in Leishmania mexicana amazonensis promastigotes assessed as reduction in endogenous 5-dehydro episterol level at 1 uM after 96 hrs by gas-liquid chromatography; format: functional; parameters: scale not given: the % may be the effect or the level left; in short: as §3
Leishmania amazonensis [8] = experiment: Inhibition of sterol biosynthesis in Leishmania mexicana amazonensis promastigotes assessed as reduction in endogenous episterol level at 1 uM after 96 hrs by gas-liquid chromatography; format: functional; parameters: scale not given: the % may be the effect or the level left; in short: as §3
Leishmania donovani = experiment: Antileishmanial activity against Leishmania donovani MHOM/ET/67/L82 axenic amastigotes after 72 hrs by resazurin assay; format: functional, organism-based; details: MHOM/ET/67/L82, 72 h
In short: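 L. donovani MHOM/ET/67/L82 amastigotes grown axenically at 37°C in synthetic minimal medium at pH 5.4 with 10% heat-inactivated FBS under 5% CO2. 1 × 10⁵ amastigotes per well with seven threefold dilutions, 30 to 0.041 μg/ml. After 72 h, resazurin added for 2–4 h more. Fluorescence read at ex 536/em 588 nm. IC50 taken from sigmoidal curve. Run in duplicate, with an independent repeat for actives.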

L6 = experiment: Cytotoxicity against rat L6 cells after 72 hrs by resazurin assay; format: cell-based; details: L6, 72 h
In short: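 L-6 cells seeded at 4 × 10⁴ cells/ml in RPMI 1640 with 10% FBS and 2 mM L-glutamine. After 24 h, medium replaced with serial drug dilution and incubated for 72 h at 37°C in 5% CO2. Resazurin added for 2–4 h, fluorescence read at ex 536/em 588 nm. IC50 from sigmoidal curve. Duplicate, with an independent repeat for actives.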

Trypanosoma cruzi = experiment: Antitrypanosomal activity against trypomastigotes of Trypanosoma cruzi Tulahuen C2C4 containing lacZ gene in rat L6 cells after 4 days by chlorophenol red-beta-D-galactopyranoside/Nonidet assay; format: functional, organism-based; details: Tulahuen C2C4, L6, 96 h
In short: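 L-6 rat myoblasts seeded at 2,000 cells/well in RPMI 1640 with 10% FBS and 2 mM L-glutamine. After 24 h, 5,000 T. cruzi Tulahuen C2C4 lacZ trypomastigotes added with serial drug dilution. Incubated at 37°C in 5% CO2 for 4 days. CPRG/Nonidet substrate added and colour read at 540 nm after 2–4 h. IC50 from sigmoidal curve. Duplicate determinations.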

[9] = system: Trypanosoma brucei rhodesiense; experiment: Trypanocidal activity against Trypanosoma brucei rhodesiense STIB 900 bloodstream form after 72 hrs by resazurin assay; format: functional, organism-based; details: STIB 900, 72 h
In short: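 T. b. rhodesiense STIB 900 bloodstream forms in MEM with 2-mercaptoethanol and 15% heat-inactivated horse serum, with serial drug dilutions. Incubated 72 h at 37°C in 5% CO2. Resazurin added for 2–4 h more, fluorescence read at ex 536/em 588 nm. IC50 from sigmoidal curve. Duplicate, with an independent repeat for actives.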

Plasmodium falciparum = experiment: Antiplasmodial activity after 48 hrs against chloroquine and pyrimethamine-resistant Plasmodium falciparum K1 in human erythrocytes by [3H]hypoxanthine uptake; format: functional, organism-based
In short: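 P. falciparum K1 in human red cells in RPMI 1640 with 5% Albumax, exposed to serial drug dilutions. Incubated 48 h at 37°C under reduced oxygen, then 0.5 μCi [³H]hypoxanthine per well for 24 h more. Cells harvested onto glass-fibre filters and counted by scintillation. Result expressed as % of untreated control, with IC50 from sigmoidal curve. Duplicate, plus an independent repeat for actives.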

Leishmania amazonensis [10] = experiment: Inhibition of sterol biosynthesis in Leishmania mexicana amazonensis promastigotes assessed as reduction in endogenous episterol level at 0.3 uM after 96 hrs by gas-liquid chromatography; format: functional; parameters: scale not given: the % may be the effect or the level left; in short: as §1
Leishmania amazonensis [11] = experiment: Inhibition of sterol biosynthesis in Leishmania mexicana amazonensis promastigotes assessed as reduction in endogenous episterol level at 0.1 uM after 96 hrs by gas-liquid chromatography; format: functional; parameters: scale not given: the % may be the effect or the level left; in short: as §3
Leishmania amazonensis [12] = experiment: Inhibition of sterol biosynthesis in Leishmania mexicana amazonensis promastigotes assessed as reduction in endogenous 5-dehydro episterol level at 0.1 uM after 96 hrs by gas-liquid chromatography; format: functional; parameters: scale not given: the % may be the effect or the level left; in short: as §3
Leishmania amazonensis [13] = experiment: Inhibition of sterol biosynthesis in Leishmania mexicana amazonensis promastigotes assessed as reduction in exogenous cholesterol level at 0.1 uM after 96 hrs by gas-liquid chromatography; format: functional; parameters: scale not given: the % may be the effect or the level left; in short: as §3
Squalene synthase [14] = target: T2, Squalene synthase; experiment: Inhibition of human recombinant squalene synthase expressed in Escherichia coli BL21(DE3 pLysS) up to 1 uM by liquid scintillation counter; in short: as §2
Leishmania amazonensis [15] = experiment: Inhibition of sterol biosynthesis in Leishmania mexicana amazonensis promastigotes assessed as reduction in endogenous cholesta-5,7,24-trien-3beta-ol level at 3 uM after 96 hrs by gas-liquid chromatography; format: functional; parameters: scale not given: the % may be the effect or the level left; in short: as §3
Leishmania amazonensis [16] = experiment: Inhibition of sterol biosynthesis in Leishmania mexicana amazonensis promastigotes assessed as reduction in endogenous cholesta-5,7,24-trien-3beta-ol level at 1 uM after 96 hrs by gas-liquid chromatography; format: functional; parameters: scale not given: the % may be the effect or the level left; in short: as §3
Leishmania amazonensis [17] = experiment: Inhibition of sterol biosynthesis in Leishmania mexicana amazonensis promastigotes assessed as reduction in exogenous cholesterol level at 3 uM after 96 hrs by gas-liquid chromatography; format: functional; parameters: scale not given: the % may be the effect or the level left; in short: as §3
Leishmania amazonensis [18] = experiment: Inhibition of sterol biosynthesis in Leishmania mexicana amazonensis promastigotes assessed as reduction in endogenous 5-dehydro episterol level at 3 uM after 96 hrs by gas-liquid chromatography; format: functional; parameters: scale not given: the % may be the effect or the level left; in short: as §3
Leishmania amazonensis [19] = experiment: Inhibition of sterol biosynthesis in Leishmania mexicana amazonensis promastigotes assessed as reduction in endogenous episterol level at 3 uM after 96 hrs by gas-liquid chromatography; format: functional; parameters: scale not given: the % may be the effect or the level left; in short: as §3
Leishmania amazonensis [20] = experiment: Inhibition of sterol biosynthesis in Leishmania mexicana amazonensis promastigotes assessed as reduction in endogenous cholesta-7,24-dien-3beta-ol level at 1 uM after 96 hrs by gas-liquid chromatography; format: functional; parameters: scale not given: the % may be the effect or the level left; in short: as §3
Leishmania amazonensis [21] = experiment: Inhibition of sterol biosynthesis in Leishmania mexicana amazonensis promastigotes assessed as reduction in endogenous cholesta-7,24-dien-3beta-ol level at 3 uM after 96 hrs by gas-liquid chromatography; format: functional; parameters: scale not given: the % may be the effect or the level left; in short: as §3
Leishmania amazonensis [22] = experiment: Inhibition of sterol biosynthesis in Leishmania mexicana amazonensis promastigotes assessed as reduction in exogenous cholesterol level at 10 uM after 96 hrs by gas-liquid chromatography; format: functional; parameters: scale not given: the % may be the effect or the level left; in short: as §3

SMILES | Activity (Leishmania amazonensis [1]) [%] | Activity (Leishmania amazonensis [2]) [%] | pIC50 [3] | MIC (Leishmania amazonensis [5]) [µM] | Activity (Leishmania amazonensis [6]) [%] | Activity (Leishmania amazonensis [7]) [%] | Activity (Leishmania amazonensis [8]) [%] | pIC50 (Leishmania donovani) | pIC50 (L6) | pIC50 (Trypanosoma cruzi) | pIC50 [9] | pIC50 (Plasmodium falciparum) | Activity (Leishmania amazonensis [10]) [%] | Activity (Leishmania amazonensis [15]) [%] | Activity (Leishmania amazonensis [16]) [%] | Activity (Leishmania amazonensis [17]) [%] | Activity (Leishmania amazonensis [18]) [%] | Activity (Leishmania amazonensis [19]) [%] | Activity (Leishmania amazonensis [21]) [%] | also measured
COc1ccc2cc(C3=CN4CCC3CC4)ccc2c1 | 72.7 | 13.9 | 6.31 | 0.3 (≈ 0.0796 µg/mL) | 41.2 | 43 | 15.8 | 5.85 | 4.01 | 4.99 | 5.66 | 5.05 | 13.4 |  |  |  |  |  |  | pIC50 (Squalene synthase [4]): 5.55
C(=C1/CN2CCC1CC2)/c1ccc(-c2ccccc2)cc1 | 18.1 | 36.7 | < 6.00 | 0.3 (≈ 0.0826 µg/mL) |  |  |  | 4.38 | 4.87 | 5.74 | 6.15 | 5.51 | 33.3 |  |  |  |  |  |  | Activity (Leishmania amazonensis [11]): 42.2%; Activity (Leishmania amazonensis [12]): 26.4%; Activity (Leishmania amazonensis [13]): 31.4%; IC50 (Squalene synthase [14]): Not Active
OC[C@H]1CC2CCN1C[C@@H]2C#Cc1ccc(-c2ccccc2)cc1 (some centres not stated) |  |  | < 6.00 | 10 (≈ 3.17 µg/mL) | 15.4 | 49.3 | 7.6 | 4.47 | 4.96 | 5.24 | 6.30 | 5.85 |  | 32.7 | 20.1 | 14 | 36 | 6.6 | 10.7 | Activity (Leishmania amazonensis [20]): 7.6%; Activity (Leishmania amazonensis [22]): >99%
CC(C)(C)[Si](C)(C)Oc1ccc(C2=CN3CCC2CC3)cc1 |  |  | < 6.00 | 3 (≈ 0.947 µg/mL) | 29.2 | 54.7 | 7.1 | 4.51 | 4.62 | 4.79 | 5.68 | 5.39 |  | 10.7 | 9 | 55.4 | 21.2 | 7.9 | 4.8 | 
